Measurements taken from ChEMBL document CHEMBL4382210, “Identification of novel benzothiopyranone compounds against Mycobacterium tuberculosis through scaffold morphing from benzothiazinones” (Eur J Med Chem, 2018).

How the values were obtained:
Cytochrome P450 1A2 = molecular target: T1, Cytochrome P450 1A2 (Homo sapiens, UniProt P05177); experiment: Inhibition of CYP1A2 in human liver microsomes after 20 mins by LC-MS/MS analysis; type: ADME
T1 sequence (P05177 whole entry): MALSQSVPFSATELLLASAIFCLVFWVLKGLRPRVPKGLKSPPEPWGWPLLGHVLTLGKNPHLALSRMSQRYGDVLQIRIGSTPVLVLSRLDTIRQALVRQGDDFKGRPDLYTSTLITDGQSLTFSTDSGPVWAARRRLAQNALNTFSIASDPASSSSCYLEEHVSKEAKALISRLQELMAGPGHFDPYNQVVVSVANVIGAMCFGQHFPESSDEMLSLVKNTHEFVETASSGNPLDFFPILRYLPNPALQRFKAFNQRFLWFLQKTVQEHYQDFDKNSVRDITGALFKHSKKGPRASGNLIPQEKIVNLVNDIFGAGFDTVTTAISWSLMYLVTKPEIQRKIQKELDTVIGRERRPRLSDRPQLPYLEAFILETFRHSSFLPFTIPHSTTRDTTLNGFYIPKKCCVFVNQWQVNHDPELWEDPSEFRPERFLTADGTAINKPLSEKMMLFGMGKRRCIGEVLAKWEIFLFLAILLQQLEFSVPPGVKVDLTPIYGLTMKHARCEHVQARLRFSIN
Method in brief: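 Compound at 0.1–50 µM incubated 20 min with human liver microsomes (0.2 mg/mL) and the CYP isoform, alongside isoform-specific probe substrates. Substrate remaining measured by LC-MS/MS at each concentration to derive IC50.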

Vero = experiment: Cytotoxicity against African green monkey Vero cells assessed as reduction in cell viability after 48 hrs by MTT assay; type: cell-based; details: Chlorocebus sabaeus
Method in brief: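 Vero or HepG2 cells in RPMI1640 with 10% FBS at 37 °C, 5% CO2, seeded at 4×10^5 cells/mL. Threefold dilutions at 64–0.26 µg/mL final for 48 h. Cells then washed with HBSS, MTT added for 4 h, absorbance read at 492 nm. IC50 taken relative to untreated control.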

[1] = Intrinsic clearance in CD-1 mouse hepatocytes assessed per million cells at 1 uM incubated up to 120 mins by LC-MS/MS analysis; type: ADME, cell-based, Hepatocyte; details: read-out: CLH
Method in brief: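 Pooled male CD-1 mouse or pooled human hepatocytes at 1 million cells/mL final, compound at 1 µM. Incubated at 37 °C in a CO2 incubator with shaking (~100 rpm). Samples taken at 0, 15, 30, 60, 90 and 120 min and quenched with cold ACN/MeOH containing internal standard. Parent compound remaining measured by LC-MS/MS.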

[2] = Inhibition of Mycobacterium tuberculosis DprE1 expressed in Escherichia coli BL21(DE3) by fluorescence based assay
Method in brief: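 Buffer: 50 mM Hepes pH 7.5, 100 mM NaCl, 1.5% DMSO, 100 µM Tween-20, 2 µM FAD, 50 µM resazurin. DprE1 (1 µM) with 1 mM FPR at 30 °C across inhibitor concentrations. Resorufin formation followed by fluorescence (ex 530/em 595 nm).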

[3] = Selectivity index, ratio of IC50 for human HepG2 cells to MIC=>90 for Mycobacterium tuberculosis H37Rv; type: toxicity; details: read-out: Selectivity Index

O=c1cc(N2CCN(CC3CCCCC3)CC2)sc2c([N+](=O)[O-])cc(C(F)(F)F)cc12
IC50 (Cytochrome P450 1A2): > 50 µM | IC50 (Vero): > 64 µg/mL | hepatocyte CLint at 1 µM [1]: 1.5 µL/min/1e6 cells | IC50 [2]: 4.53 µM | selectivity ratio [3]: > 4000
